Results published in ChEMBL document CHEMBL1156358, “Inhibition of leukocyte functions by the alkaloid isaindigotone from Isatis indigotica and some new synthetic derivatives” (J Nat Prod, 2001).
Active and inactive are the calls of the source. The rule behind the calls is not given here.

Columns and labels:
[1] = system: RAW264.7; test: Antiinflammatory activity against LPS-stimulated mouse RAW264.7 cells assessed as nitrite accumulation at 10 uM after 20 hrs by fluorimetry relative to control; type: functional
Procedure, shortened: (§1)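 Mouse RAW 264.7 cells (2×10^6/mL) in DMEM plus 10% FBS were stimulated for 20 h with E. coli LPS (1 µg/mL), with compound or 1% v/v methanol vehicle. Nitrite in 10 µL supernatant was read fluorometrically after 10 min in the dark with 2,3-diaminonaphthalene (0.05 mg/mL in 0.62 M HCl). Single-point tests used 10 µM, given as mean ± SEM (n = 9-12). IC50s carry 95% confidence limits.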

[2] = system: Neutrophil; test: (§2) Antioxidant activity against hypoxanthine / xanthine oxidase system-stimulated superoxide radical generation in human neutrophils; type: functional, cell-based
[3] = system: RAW264.7; test: Antiinflammatory activity against LPS-stimulated mouse RAW264.7 cells assessed as nitrite accumulation after 20 hrs by fluorimetry; type: functional, cell-based; settings: RAW264.7, 20 h; procedure, shortened: as §1
[4] = Antioxidant activity in cytochalasin B and fMLP-stimulated human neutrophils assessed as inhibition of p-nitrophenol-induced elastase activity at 10 uM
[5] = biological target: T1, Polyunsaturated fatty acid 5-lipoxygenase (Homo sapiens) (UniProt P09917); test: Inhibition of 5LO-mediated LTB4 production in calcium ionophore A23187-stimulated human neutrophils at 10 uM by RIA
T1 sequence (whole entry): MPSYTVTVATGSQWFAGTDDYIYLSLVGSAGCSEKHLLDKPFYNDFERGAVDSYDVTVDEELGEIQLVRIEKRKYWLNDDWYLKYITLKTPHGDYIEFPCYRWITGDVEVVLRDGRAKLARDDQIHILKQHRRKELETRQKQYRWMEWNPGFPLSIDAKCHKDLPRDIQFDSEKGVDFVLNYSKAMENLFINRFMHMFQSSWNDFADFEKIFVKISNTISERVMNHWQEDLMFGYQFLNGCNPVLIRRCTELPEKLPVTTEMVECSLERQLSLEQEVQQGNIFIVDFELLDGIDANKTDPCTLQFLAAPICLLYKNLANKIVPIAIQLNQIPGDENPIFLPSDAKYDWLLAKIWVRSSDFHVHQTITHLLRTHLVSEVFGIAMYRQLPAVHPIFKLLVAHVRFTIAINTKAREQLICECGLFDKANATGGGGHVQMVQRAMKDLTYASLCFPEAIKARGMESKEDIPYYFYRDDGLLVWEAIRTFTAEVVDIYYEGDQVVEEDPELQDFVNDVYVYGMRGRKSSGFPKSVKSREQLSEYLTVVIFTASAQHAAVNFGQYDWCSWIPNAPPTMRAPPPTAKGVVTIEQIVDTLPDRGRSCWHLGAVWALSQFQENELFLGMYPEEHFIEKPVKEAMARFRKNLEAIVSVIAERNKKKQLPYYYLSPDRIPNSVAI

[6] = Cytotoxicity against human neutrophils at 10 uM by MTT assay; type: cell-based; settings: neutrophil
[7] = system: RAW264.7; test: Antiinflammatory activity against LPS-stimulated mouse RAW264.7 cells assessed as PGE2 accumulation at 10 uM after 20 hrs by RIA relative to control; type: functional
Procedure, shortened: (§3)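 RAW 264.7 mouse macrophages (2×10^6/mL) in DMEM with 10% foetal bovine serum were stimulated with E. coli LPS (1 µg/mL) for 20 h alongside compound or vehicle (methanol, 1% v/v). Supernatant PGE2 was measured by radioimmunoassay. Single-point tests used 10 µM, reported as mean ± SEM (n = 9-12) against vehicle-treated stimulated cells. IC50 values carry 95% confidence limits.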

[8] = Antioxidant activity against 12-O-tetradecanoylphorbol-13-acetate-stimulated superoxide radical generation in human neutrophils assessed as chemiluminescence unit per 10^6 cells at 10 uM; type: functional, Neutrophil; set-up: unit not given here
Procedure, shortened: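 Human neutrophils (2.5×10^6 cells/mL) were loaded with luminol (40 µM) and stimulated with TPA (1 µM) for 7 min. Chemiluminescence was recorded, with compounds at 10 µM. Controls were stimulated cells given vehicle. Data are mean ± SEM.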

[9] = system: RAW264.7; test: Antiinflammatory activity against LPS-stimulated mouse RAW264.7 cells assessed as PGE2 accumulation after 20 hrs by RIA; type: functional, cell-based; settings: RAW264.7, 20 h; procedure, shortened: as §3
[10] = biological target: T1, Polyunsaturated fatty acid 5-lipoxygenase (Homo sapiens); test: (§4) Inhibition of 5LO-mediated LTB4 production in human neutrophils by RIA
[11] = biological target: T2, Polyunsaturated fatty acid 5-lipoxygenase (Homo sapiens, UniProt P09917); test: as §4
T2 sequence (P09917 whole entry): T1 sequence (whole entry)

[12] = as §2; type: functional, cell-based; settings: Neutrophil
[13] = (§5) Antioxidant activity against 12-O-tetradecanoylphorbol-13-acetate-stimulated superoxide radical generation in human neutrophils; type: functional, cell-based; settings: Neutrophil
[14] = system: Neutrophil; test: as §5; type: functional, cell-based

| Structure (SMILES) | Activity [1] [ng/mL] | Activity [2] | IC50 [3] [nM] | Activity [4] [nmol/mL] | Activity [5] [ng/mL] | Activity [6] | Activity [7] [ng/mL] | Activity [8] | IC50 [9] [nM] | Activity [10] | IC50 [11] [nM] | IC50 [12] [nM] | IC50 [13] [nM] | Activity [14] |
| --- | --- | --- | --- | --- | --- | --- | --- | --- | --- | --- | --- | --- | --- | --- |
| O=c1c2ccccc2nc2n1CC/C2=C\c1ccc(C(F)(F)F)cc1 | 448 | inactive | > 10000 | 19.3 | 57.9 | Non-toxic | 15.6 | 4101.1 | > 10000 |  |  |  |  |  |
| O=c1c2ccccc2nc2n1CC/C2=C\c1ccc(F)cc1 | 438 | inactive | > 10000 | 19.7 | 58.9 | Non-toxic | 5.7 | 3221.7 | 80 |  |  |  |  |  |
| CCn1c(=O)ccc2cc(COc3cc(F)cc(C4(OC)CCOCC4)c3)ccc21 |  |  |  |  | 4.5 |  |  |  |  |  |  |  |  |  |
| O=c1c2ccccc2nc2n1CC/C2=C\c1ccccc1 | 337.1 | inactive | > 10000 | 19.1 | 61.6 | Non-toxic | 4.8 | 2960.4 |  |  |  |  |  |  |
| COc1cc(/C=C2\CCn3c2nc2ccccc2c3=O)cc(OC)c1OC(C)=O | 143.4 | inactive | 4200 | 18.6 | 13.5 | Non-toxic | 6.7 | 2486.9 | 200 | Dose-dependent effect | 600 |  |  |  |
| CC(=O)Oc1ccc(/C=C2\CCn3c2nc2ccccc2c3=O)cc1 | 151.2 | inactive | 1800 | 19.2 | 59.8 | Non-toxic | 9.9 | 2636.4 |  |  |  |  |  |  |
| CS(=O)(=O)Nc1ccc([N+](=O)[O-])cc1OC1CCCCC1 [NS-398] |  |  | > 10000 |  |  |  | 3.7 |  | 2.1 |  |  |  |  |  |
| COc1cc(/C=C2\CCn3c2nc2ccccc2c3=O)cc(OC)c1 | 437.2 | inactive | > 10000 | 16.8 | 58.4 | Non-toxic | 14.8 | 4150.7 | > 10000 |  |  |  |  |  |
| COc1cc(/C=C2\CCn3c2nc2ccccc2c3=O)cc(OC)c1O [ISAINDIGOTONE] | 459.3 |  | > 10000 | 19.3 | 4.2 | Non-toxic | 20.3 | 570.6 | > 10000 | Dose-dependent effect | 40 | 42.2 | 41.8 | Dose-dependent effect |
| CC(=N)NCc1cccc(CN)c1 [1400W] | 11.6 |  | 300 |  |  |  |  |  | > 10000 |  |  |  |  |  |
| O=c1c2ccccc2nc2n1CC/C2=C\c1ccc(O)cc1 | 429.8 | inactive | > 10000 | 16.9 | 55.9 | Non-toxic | 15.4 | 3269.2 | > 10000 |  |  |  |  |  |
